Columns and labels:
Format in all cases: functional, cell-based
[1] = system: T-24; assay: Cytotoxicity against human T-24 cells […] assessed as reduction in cell viability preincubated for 48 hrs and measured after 4 hrs by MTT assay
[2] = system: DU-145; assay: Cytotoxicity against human DU145 cells expressing mutant type p53 assessed as reduction in cell viability preincubated for 48 hrs and measured after 4 hrs by MTT assay
Method in brief: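 MTT assay. Cells grown in DMEM (T24, MGC-803, A549, HL-7702), RPMI-1640 (DU145) or DMEM-F12 (PC-3), each with 10% FBS. Exposed to 1.25–20 µM in medium with 1% DMSO for 48 h, then MTT for 4 h. Formazan dissolved in DMSO and read at 570 nm. Five wells per concentration; means ± SD of independent repeats.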

[3] = system: A549; assay: Cytotoxicity against human A549 cells expressing wild type p53 assessed as reduction in cell viability preincubated for 48 hrs and measured after 4 hrs by MTT assay
[4] = system: L02; assay: Cytotoxicity against human HL-7702 cells expressing wild type p53 assessed as reduction in cell viability preincubated for 48 hrs and measured after 4 hrs by MTT assay
[5] = system: MGC-803; assay: Cytotoxicity against human MGC-803 cells expressing mutant type p53 assessed as reduction in cell viability preincubated for 48 hrs and measured after 4 hrs by MTT assay
[6] = system: PC-3; assay: Cytotoxicity against human PC-3 cells assessed as reduction in cell viability preincubated for 48 hrs and measured after 4 hrs by MTT assay

Question: Which IC50 [1] does the source give for COc1ccc(/C=C/c2nc(NCCN3CCOCC3)c3cc(Cl)ccc3n2)cc1OC here?
Answer: 91.8 µM

Question: And the IC50 [2]?
Answer: > 100 µM

Question: And the IC50 [3]?
Answer: > 100 µM

Question: And the IC50 [4]?
Answer: > 100 µM

Question: And the IC50 [5]?
Answer: > 100 µM

Question: What about the IC50 [6] of the same compound?
Answer: > 100 µM

Question: COc1ccc(/C=C/c2nc(NCCCN(C)C)c3ccccc3n2)cc1OC was tested. Which IC50 [1] did it give?
Answer: 88.4 µM

Question: What about the IC50 [2] of the same compound?
Answer: > 100 µM

Question: What about the IC50 [3] of the same compound?
Answer: > 100 µM

Question: What about the IC50 [4] of the same compound?
Answer: > 100 µM

Question: What about the IC50 [5] of the same compound?
Answer: > 100 µM

Question: And the IC50 [6]?
Answer: > 100 µM

Question: CCN(CC)CCNc1nc(/C=C/c2ccc([N+](=O)[O-])cc2)nc2ccc(Cl)cc12 was tested. Which IC50 [1] did it give?
Answer: 11 µM

Question: What about the IC50 [2] of the same compound?
Answer: 12.4 µM

Question: What about the IC50 [3] of the same compound?
Answer: > 100 µM

Question: What about the IC50 [4] of the same compound?
Answer: > 100 µM

Question: And the IC50 [5]?
Answer: 7.12 µM

Question: What about the IC50 [6] of the same compound?
Answer: > 100 µM

Question: COc1ccc(/C=C/c2nc(NCCN(C(C)C)C(C)C)c3cc(Cl)ccc3n2)cc1OC was tested. Which IC50 [1] did it give?
Answer: 14.8 µM

Question: And the IC50 [2]?
Answer: > 100 µM

Question: And the IC50 [3]?
Answer: > 100 µM

Question: And the IC50 [4]?
Answer: > 100 µM

Question: What about the IC50 [5] of the same compound?
Answer: 15.6 µM

Question: And the IC50 [6]?
Answer: > 100 µM

Question: Which results are given for COc1ccc(/C=C/c2nc(NCCCCN)c3cc(Cl)ccc3n2)cc1OC?
Answer: IC50 [1]: 7.82 µM; IC50 [2]: 20 µM; IC50 [3]: 50.5 µM; IC50 [4]: > 100 µM; IC50 [5]: 14.1 µM; IC50 [6]: > 100 µM

Question: How did the IC50 [1] turn out when C(=C\c1nc(NCCN2CCCCC2)c2ccccc2n1)/c1ccc2c(c1)OCO2 was run?
Answer: 6.38 µM

Question: And the IC50 [2]?
Answer: 8.53 µM

Question: And the IC50 [3]?
Answer: 39.6 µM

Question: And the IC50 [4]?
Answer: 9.91 µM

Question: And the IC50 [5]?
Answer: 10.7 µM

Question: And the IC50 [6]?
Answer: 12.2 µM

Question: How did the IC50 [1] turn out when COc1ccc(/C=C/c2nc(NCCN(C)C)c3cc(Cl)ccc3n2)cc1OC was run?
Answer: 12.1 µM

Question: What about the IC50 [2] of the same compound?
Answer: 17.9 µM

Question: And the IC50 [3]?
Answer: 21.3 µM

Question: And the IC50 [4]?
Answer: 80.5 µM

Question: And the IC50 [5]?
Answer: 11.8 µM

Question: And the IC50 [6]?
Answer: 23.6 µM

Question: CC(C)N(CCNc1nc(/C=C/c2ccc([N+](=O)[O-])cc2)nc2ccccc12)C(C)C was tested. Which IC50 [1] did it give?
Answer: 14.2 µM

Question: What about the IC50 [2] of the same compound?
Answer: > 100 µM

Question: What about the IC50 [3] of the same compound?
Answer: > 100 µM

Question: What about the IC50 [4] of the same compound?
Answer: 8.96 µM

Question: And the IC50 [5]?
Answer: 29.1 µM

Question: And the IC50 [6]?
Answer: > 100 µM

Question: With CCN(CC)CCCNc1nc(/C=C/c2ccc([N+](=O)[O-])cc2)nc2ccc(Cl)cc12 as the compound, how does the IC50 [1] read?
Answer: 7.12 µM

Question: What about the IC50 [2] of the same compound?
Answer: 8.12 µM

Question: What about the IC50 [3] of the same compound?
Answer: 76.4 µM

Question: And the IC50 [4]?
Answer: 15 µM

Question: What about the IC50 [5] of the same compound?
Answer: 7.37 µM

Question: And the IC50 [6]?
Answer: 6.89 µM

Question: What does the source list for NCCCCNc1nc(/C=C/c2ccc([N+](=O)[O-])cc2)nc2ccc(Cl)cc12?
Answer: IC50 [1]: 5.62 µM; IC50 [2]: > 100 µM; IC50 [3]: 10 µM; IC50 [4]: > 100 µM; IC50 [5]: 9.16 µM; IC50 [6]: > 100 µM

Question: What does the source list for Clc1ccc2nc(/C=C/c3ccc4c(c3)OCO4)nc(NCCN3CCCCC3)c2c1?
Answer: IC50 [1]: 9.22 µM; IC50 [2]: > 100 µM; IC50 [3]: > 100 µM; IC50 [4]: > 100 µM; IC50 [5]: 14.7 µM; IC50 [6]: > 100 µM

Question: Which IC50 [1] does the source give for NCCCCNc1nc(/C=C/c2ccc3c(c2)OCO3)nc2ccccc12 here?
Answer: 41.2 µM

Question: And the IC50 [2]?
Answer: > 100 µM

Question: And the IC50 [3]?
Answer: > 100 µM

Question: What about the IC50 [4] of the same compound?
Answer: > 100 µM

Question: What about the IC50 [5] of the same compound?
Answer: 24.6 µM

Question: What about the IC50 [6] of the same compound?
Answer: > 100 µM

Question: For CN(C)CCCNc1nc(/C=C/c2ccc([N+](=O)[O-])cc2)nc2ccc(Cl)cc12, which IC50 [1] is on record?
Answer: 7.42 µM

Question: What about the IC50 [2] of the same compound?
Answer: 8.49 µM

Question: And the IC50 [3]?
Answer: 15.8 µM

Question: What about the IC50 [4] of the same compound?
Answer: > 100 µM

Question: What about the IC50 [5] of the same compound?
Answer: 6.67 µM

Question: And the IC50 [6]?
Answer: 5.32 µM

Question: What does the source list for O=[N+]([O-])c1ccc(/C=C/c2nc(NCCN3CCCCC3)c3ccccc3n2)cc1?
Answer: IC50 [1]: 36.2 µM; IC50 [2]: > 100 µM; IC50 [3]: 28.2 µM; IC50 [4]: > 100 µM; IC50 [5]: 27.6 µM; IC50 [6]: 25.6 µM

Question: With CCN(CC)CCCNc1nc(/C=C/c2ccc3c(c2)OCO3)nc2ccccc12 as the compound, how does the IC50 [1] read?
Answer: > 100 µM

Question: And the IC50 [2]?
Answer: > 100 µM

Question: And the IC50 [3]?
Answer: > 100 µM

Question: What about the IC50 [4] of the same compound?
Answer: > 100 µM

Question: What about the IC50 [5] of the same compound?
Answer: > 100 µM

Question: What about the IC50 [6] of the same compound?
Answer: > 100 µM

Question: With O=[N+]([O-])c1ccc(/C=C/c2nc(NCCN3CCOCC3)c3ccccc3n2)cc1 as the compound, how does the IC50 [1] read?
Answer: > 100 µM

Question: And the IC50 [2]?
Answer: > 100 µM

Question: And the IC50 [3]?
Answer: > 100 µM

Question: What about the IC50 [4] of the same compound?
Answer: > 100 µM

Question: And the IC50 [5]?
Answer: > 100 µM

Question: And the IC50 [6]?
Answer: > 100 µM

Question: Which results are given for COc1ccc(/C=C/c2nc(NCCCCN)c3ccccc3n2)cc1OC?
Answer: IC50 [1]: 30.9 µM; IC50 [2]: > 100 µM; IC50 [3]: > 100 µM; IC50 [4]: > 100 µM; IC50 [5]: 70.5 µM; IC50 [6]: > 100 µM

Question: Which results are given for COc1ccc(/C=C/c2nc(NCCN(C(C)C)C(C)C)c3ccccc3n2)cc1OC?
Answer: IC50 [1]: 6.5 µM; IC50 [2]: 15 µM; IC50 [3]: 38.8 µM; IC50 [4]: > 100 µM; IC50 [5]: 15.5 µM; IC50 [6]: 20.3 µM

Question: What does the source list for CCN(CC)CCNc1nc(/C=C/c2ccc([N+](=O)[O-])cc2)nc2ccccc12?
Answer: IC50 [1]: > 100 µM; IC50 [2]: > 100 µM; IC50 [3]: > 100 µM; IC50 [4]: 44.5 µM; IC50 [5]: > 100 µM; IC50 [6]: > 100 µM

Question: What does the source list for COc1ccc(/C=C/c2nc(NCCN3CCOCC3)c3ccccc3n2)cc1OC?
Answer: IC50 [1]: > 100 µM; IC50 [2]: > 100 µM; IC50 [3]: > 100 µM; IC50 [4]: > 100 µM; IC50 [5]: > 100 µM; IC50 [6]: > 100 µM

Question: What does the source list for CCN(CC)CCCNc1nc(/C=C/c2ccc3c(c2)OCO3)nc2ccc(Cl)cc12?
Answer: IC50 [1]: 9.74 µM; IC50 [2]: > 100 µM; IC50 [3]: > 100 µM; IC50 [4]: > 100 µM; IC50 [5]: 12.9 µM; IC50 [6]: > 100 µM
